This is a sample that favours compounds with a hit; in the whole collection about 2.1% have one here.
FGF22 binding-1: binders of human FGF22 protein, primary screen, FGF22 synaptogenesis inhibitor project, biophysical, thermal shift, single point; Fibroblast growth factor 22 (Homo sapiens), Q9HCT0; recombinant FGF22 thermal shift, SYPRO orange fluorescence; percent of sucrose octasulfate shift, DMSO zero; activity (Tm shift, normalised), % at 9.99 µM; actives 1.5% (n = 340,000); AID 651658, 2012;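 active = mean Tm shift, scaled 0 neutral to 100 positive control, at about 1.3% or above, every replicate too, limit read from the data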
Target sequence (Q9HCT0 whole entry, looked up): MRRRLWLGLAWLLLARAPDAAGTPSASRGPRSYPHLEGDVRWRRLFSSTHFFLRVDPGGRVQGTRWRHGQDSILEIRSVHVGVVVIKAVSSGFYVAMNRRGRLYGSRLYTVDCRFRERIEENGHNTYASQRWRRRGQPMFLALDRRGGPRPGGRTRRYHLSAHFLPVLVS
ARNT-TACC3 inh: disruptors of ARNT/TACC3 protein interaction, primary screen, biochemical, AlphaScreen, single concentration; Transforming acidic coiled-coil-containing protein 3 (Homo sapiens), Q9Y6A5; actives 0.66% (n = 390,000); AlphaScreen His-ARNT PAS-B/GST-TACC3 binding, luminescence; TACC3 fragment carries E629A point mutation; inhibition, % at 9.99 µM;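 active = mean inhibition of replicates at least 50% and at least half of replicates each reaching 50%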;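 also: 0% = complete ARNT plus TACC3 wells and 100% = ARNT alone without TACC3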
FN deposit inh: inhibitors of fibronectin matrix deposition, primary screen, AH1F cells, Alexa488-fibronectin fluorescence, plate reader | AH1F fibroblasts, overnight | inhibition, % at 12.6 µM | actives 0.086% (n = 350,000) | AID 743247, 2014;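 active = mean inhibition across replicates of 30% or more, regardless of how many single replicates reach that level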;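 also: positive control wells lacked labelled fibronectin entirely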
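Measured by – fluorescence 485/525 nm · System – AH1F fibroblast monolayer, labelled fibronectin deposition · Amount – 10000 cells per well · Buffer or medium – serum-reduced DMEM (2% serum) · Doses – single dose, pinned · Also added – fluorescent fibronectin at 24 nM final · Schedule – 1 h cell attachment, overnight exposure to compound and label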
PDI inh: inhibitors of human PDI, primary screen, biochemical, turbidity, single point, plate reader. Protein disulfide-isomerase (Homo sapiens), P07237. PDI insulin aggregation turbidity, A650, 90 min. inhibition, % at 10 µM. actives 0.052% (n = 350,000);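 active = mean inhibition across replicates of 30% or more, whatever share of single replicates reach that level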
AF4-AF9 inh: inhibitors of AF4 peptide binding to AF9, primary screen, biochemical, AlphaScreen, biotin-AF4 peptide, FLAG-AF9, single point; Protein AF-9 (Homo sapiens), P42568; inhibition, % at 10 µM; actives 0.47% (n = 350,000); AID 651704, 2012;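 active = every replicate reaching a set inhibition limit, whatever the replicate mean, cut at about 25% in these data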;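 also: 0% = plate neutral control median and 100% = total signal loss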
ERp5 inh: inhibitors of ERp5-driven insulin aggregation, primary screen, biochemical, turbidity, absorbance 650 nm, single point | Protein disulfide-isomerase A6 (Homo sapiens), Q15084 | 90 min | inhibition, % at 9.99 µM | actives 0.05% (n = 350,000);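 active = mean replicate inhibition above about 25%, with every replicate also reaching it, limit read from the data, passing the limit was not always enough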
Target sequence (Q15084 whole entry, looked up): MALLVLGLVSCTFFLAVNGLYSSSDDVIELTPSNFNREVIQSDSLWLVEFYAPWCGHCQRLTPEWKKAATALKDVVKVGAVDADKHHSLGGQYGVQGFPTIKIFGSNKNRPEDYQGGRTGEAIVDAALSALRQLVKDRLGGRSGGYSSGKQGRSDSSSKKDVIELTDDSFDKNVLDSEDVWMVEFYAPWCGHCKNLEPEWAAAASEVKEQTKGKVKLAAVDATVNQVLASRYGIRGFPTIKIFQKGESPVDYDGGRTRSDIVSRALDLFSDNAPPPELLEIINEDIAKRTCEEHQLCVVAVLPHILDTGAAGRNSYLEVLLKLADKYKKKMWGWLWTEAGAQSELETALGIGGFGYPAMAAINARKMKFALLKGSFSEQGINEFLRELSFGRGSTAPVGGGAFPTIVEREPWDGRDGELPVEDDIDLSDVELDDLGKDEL
FGF22 binding-2: binders of human FGF22 protein, dose response, FGF22 synaptogenesis inhibitor project, biophysical, thermal shift, cherry-pick retest; actives 2% (n = 1,000); AID 720646, 2013; thermal shift activity, °C (ΔTm) at 38 µM; shares compounds with FGF22 binding-1; recombinant FGF22 thermal shift, SYPRO orange fluorescence;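 active = fitted rise in melting shift crosses a set limit at or below the top valid dose tested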
FGF22 TSA: binders of human FGF22 protein, dose response, FGF22 synaptogenesis inhibitor project, biophysical, thermal shift, dry powder; shares compounds with FGF22 binding-1; Thermal shift assay, SYPRO orange, melting temperature shift; Tm shift (activity), % at 38 µM; 50 tested, under 10 active;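 active = compounds whose fitted dose curve of melting temperature shift rises past a set threshold within the tested doses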
SYPRO no-protein: compound-only thermal shift signal without protein, dose response, artefact control for FGF22 binder project, biochemical, cherry-picked samples, RT-PCR instrument; shares compounds with FGF22 binding-1; compound-only SYPRO orange thermal shift counter-screen, no protein; AC50, µM (highest dose often 38 µM); actives 2% (n = 1,000); AID 743019, 2013;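 active = rising signal whose fitted curve reaches the 0.54 level within the top valid dose, showing a melting point, actives reach about 13 µM in these data; inactive = the rest, including activity in the opposite direction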; also: value is where the raw curve crosses a fixed level and not half-maximal
* hit, by the source's call; i = inactive; . = no result given; [ ] = dose if it differs, or a comment.

SMILES	FGF22 binding-1	ARNT-TACC3 inh	FN deposit inh	PDI inh	AF4-AF9 inh	ERp5 inh	FGF22 binding-2	SYPRO no-protein	others
CCN1C/C(=C/c2cccs2)c2nc3ccccc3c(C(=O)O)c2C1	1.8*	-22.4	-3.7	0.9	3.0	-1.2	0.186	i	FGF22 TSA=0.2
COc1ccc(C(=O)C2CCCN(C(=O)/C=C/c3ccccn3)C2)c(C)c1 (stereo not given)	.	-1.5	-1.2	-1.3	.	.	.	.
O=C(N/N=C/c1c[nH]c2ccccc12)c1cccc(O)c1	2.1*	7.6	-3.0	2.1	3.2	1.0	0.519	i	FGF22 TSA=0.8
CCOc1ccc(NC(=O)CSc2nc3ccsc3c(=O)n2CCCCC(=O)O)cc1	0.0	.	-6.4	1.8	0.9	1.8	.	.
CC(C)C#Cc1cnc2c(c1)C(=O)N([C@@H](C)CO)C[C@H](C)[C@H](CN(C)C(=O)c1cnccn1)O2	1.3*	-23.2	4.4	.	-16.3	-2.9	0.163[42 µM]	i
C/C=C/c1ccc([C@H]2[C@H](CO)N(S(=O)(=O)Cc3ccccc3)C23CN(C(=O)C2CC2)C3)cc1	.	.	3.3	.	.	.	.	.
Cc1ccc(S(=O)(=O)c2nnn(-c3cccc(F)c3)c2N)cc1	1.5*	-1.6	-5.3	6.2	1.5	-18.5	-0.014	i
COc1ccc(S(=O)(=O)N2CCOC2CNC(=O)C(=O)NCc2ccco2)cc1C (stereo not given)	0.3	-2.1	3.8	1.2	-6.6	2.1	.	.
O=C(C[C@H]1C[C@@H]2c3cc(NC(=O)NC4CCCC4)ccc3O[C@@H]2[C@H](CO)O1)NCc1ccc2c(c1)OCO2	1.9*	1.5	.	.	-0.7	-1.4	-0.076	i
CCCNC(=O)N(C)C[C@H]1Oc2ncc(-c3ccncc3)cc2C(=O)N([C@@H](C)CO)C[C@@H]1C	-0.2	-8.6	0.1	.	-3.6	1.2	.	.
O=C(N/N=C/c1ccc(OCc2ccccc2)cc1)c1ccncc1	0.1	0.5	0.9	5.7	-0.1	-1.6	.	.
CC(=O)Nc1cccc(C(=O)N/N=C/c2c[nH]c3ccccc23)c1	3.8*	-8.1	1.0	-2.1	2.3	-0.8	.	i	FGF22 TSA=0.1
CCN=c1scc(-c2ccco2)n1/N=C/c1ccc(O)cc1	.	2.4	-8.1	8.0	.	.	.	.
COc1ccccc1CNC(=O)C[C@@H]1CC[C@H](NC(=O)CC2CC2)[C@@H](CO)O1	-0.4	13.6	1.8	.	-1.9	-0.8	.	.
C[C@H]1CN([C@@H](C)CO)C(=O)c2cc(NC(=O)CCC(F)(F)F)ccc2O[C@H]1CN(C)CC1CC1	1.8*	-13.6	.	.	-5.8	-0.3	0.097[10 µM]	i
COC(=O)C1=C(CS(=O)(=O)c2cc(OC)ccc2OC)NC(=O)NC1c1ccc(O)c(OC)c1 (stereo not given)	1.5*	-1.2	-1.2	6.8	6.3	-3.5	0.367	i	FGF22 TSA=0.1
CO[C@H]1CN(C)C(=O)c2ccc(NC(=O)c3cc(C)on3)cc2OC[C@H](C)N(CC2CC2)C[C@H]1C	0.1	-8.8	0.5	.	-1.3	0.9	.	.
COc1cc2oc(-c3ccc(O)cc3)cc(=O)c2c(O)c1OC	10.1*	1.3	.	.	2.5	-2.3	-0.085	i
C[C@@H]1CN([C@H](C)CO)C(=O)c2cc(NC(=O)Cn3cnnn3)ccc2O[C@H]1CN(C)S(=O)(=O)c1ccc(Cl)cc1	0.6	.	.	.	-13.0	-2.2	.	.
C[C@H](CO)N1C[C@H](C)[C@@H](CN(C)Cc2ccc(-c3ccccc3)cc2)Oc2c(NS(=O)(=O)c3ccc(Cl)cc3)cccc2C1=O	0.0	8.1	-3.2	.	2.1	-13.0	.	.
C[C@H](CO)N1C[C@H](C)[C@@H](CN(C)Cc2ccccc2)Oc2ccc(NC(=O)Nc3ccc(F)cc3)cc2CC1=O	0.2	2.5	.	.	6.6	1.5	.	.
CS(=O)(=O)N(CC(=O)Nc1ccc(S(=O)(=O)N2CCCC2)cc1)c1ccccc1F	.	0.1	.	4.3	.	.	.	.
Cc1ccccc1CN(C)C[C@H]1OCc2cn(nn2)CCCC(=O)N([C@@H](C)CO)C[C@@H]1C	0.0	-3.2	-1.0	.	1.2	-0.9	.	.
C[C@@H]1CN([C@H](C)CO)C(=O)c2cc(-c3ccccc3)cnc2O[C@H]1CN(C)C(=O)c1cccc(F)c1	.	.	6.7	.	.	.	.	.
CC(=O)Oc1ccc(C(=O)Nc2ccccc2C(=O)N2CCCCC2)cc1	1.8*	0.6	-7.7	-1.5	-0.4	2.2	0.15	i
Cn1c(=O)[nH]c(=O)c2c1nc(SCC(O)CO)n2CCCc1ccccc1 (stereo not given)	1.4*	-8.6	-5.5	5.9	7.0	1.3	0.026	i
COC(=O)[C@@H]1[C@@H](CO)[C@@H]2Cn3c(ccc(-c4cccc(OC)c4)c3=O)[C@@H]2N1CC1CC1	-0.2	-5.3	.	.	-0.2	-0.1	.	.
C[C@H](CO)N1C[C@H](C)[C@H](CN(C)Cc2ccccn2)Oc2ncc(-c3ccc(F)cc3)cc2C1=O	0.0	11.1	8.5	.	-2.6	-5.4	.	.
Cc1cccc(OC(C)C(=O)Nc2ccc3c(c2)OCCO3)c1 (stereo not given)	2.1*	4.2	.	-5.1	-0.9	7.8	-0.029	i
CN1C(=O)c2cc(NC(=O)Cc3ccccc3)ccc2OC[C@@H]2O[C@H](CC(=O)O)CC[C@H]21	1.4*	-5.6	-1.6	.	-2.3	-5.3	0.054	i

Assay outcomes (PubChem)
